Compound activity deposited in PubChem by Johns Hopkins Ion Channel Center.
KCNK3 inh – human KCNK3 channel inhibition, primary screen | 340,000 compounds, 0.84% hits | AID 602410 | B-score at 10 µM | O14649 | CHO-KCNK3 thallium flux, FluxOR fluorescence; hits give low values;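 active = B-score under library mean minus 4 SD, starting fluorescence ratio at most library mean plus 5 SD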;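 also: more negative B-score means stronger inhibition of thallium flux through KCNK3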
Kir21 inh – inhibitors of mouse Kir2.1 inward-rectifier potassium channel. P35561. HEK293-Kir2.1, FluxOR thallium flux fluorescence; hits give low values. B-score at 10 µM. 310,000 compounds, 0.85% hits. AID 1672;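 active = fluorescence ratio B-score at or below minus 3 SD of library scores, with starting-brightness B-score within 2 SD, cut at about -4.2 in these data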;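 also: channel flux triggered by added potassium and thallium sulfate stimulus; B-score of peak minus minimum fluorescence over baseline after thallium stimulus; more negative B-score means stronger Kir2.1 block with less thallium influx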
Target sequence (P35561 whole entry, looked up): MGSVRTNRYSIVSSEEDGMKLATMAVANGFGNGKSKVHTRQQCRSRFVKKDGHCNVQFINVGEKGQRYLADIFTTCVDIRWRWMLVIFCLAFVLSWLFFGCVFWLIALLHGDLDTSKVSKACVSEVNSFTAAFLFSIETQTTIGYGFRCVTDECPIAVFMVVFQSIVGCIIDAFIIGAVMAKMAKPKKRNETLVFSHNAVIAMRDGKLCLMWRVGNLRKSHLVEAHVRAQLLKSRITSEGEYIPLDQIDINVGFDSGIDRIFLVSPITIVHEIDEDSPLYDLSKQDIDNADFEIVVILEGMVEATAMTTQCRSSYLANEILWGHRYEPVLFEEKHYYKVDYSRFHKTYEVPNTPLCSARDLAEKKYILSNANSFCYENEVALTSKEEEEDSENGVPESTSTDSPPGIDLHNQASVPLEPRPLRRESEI
hERG rescue – compounds protecting human hERG from proarrhythmic drug block; Q12809; CHO-hERG, FluxOR thallium flux, dofetilide IC70 present; activation (rescue from dofetilide block), less the hit threshold, % at 10 µM; 310,000 compounds, 0.51% hits; AID 1511;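 active = activation above the mean of controls blocked by dofetilide plus 5 SD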;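 also: thallium influx through hERG after potassium depolarization seen as dye fluorescence rise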
KCNQ1 pot – potentiates or activates the human KCNQ1 potassium channel. CHO-K1 KCNQ1, thallium flux FluxOR fluorescence; hits give high values. B-score at 10 µM. 310,000 compounds, 0.35% hits;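 active = fluorescence ratio B-score, a plate-corrected score, at least three library SD, with initial intensity B-score within 5 SD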
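Medium – assay buffer, equal DMSO in all wells · Material – CHO-K1 cell line with stable KCNQ1 potassium channel expression · Signal – kinetic FluxOR thallium fluorescence, 10-s 1-Hz baseline, 110-s post-stimulus read · Compound – single concentration per compound, DMSO matched to controls · Schedule – 37 °C overnight plating, 90-min dark dye load, 20-min compound pretreatment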
KCNQ1 block – inhibitors of human KCNQ1 potassium channel. CHO-K1 KCNQ1, FluxOR thallium flux fluorescence; hits give high values. 310,000 compounds, 1.3% hits. B-score at 10 µM. P51787;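 active = compounds whose thallium flux B-score, printed positive for inhibition, exceeds three library SD while starting fluorescence stays within three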;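 also: channel opened by potassium depolarization with thallium stimulus after 20 min compound exposure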
KCNK9 inh – inhibitors of human KCNK9 two-pore domain potassium channel; 310,000 compounds, 1.2% hits; Q9NPC2; AID 488922; HEK293 KCNK9, FluxOR thallium flux fluorescence; hits give low values; B-score at 10 µM;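 active = ratio B-score over 3 SD below the library mean, with starting fluorescence within 5 SD of its mean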;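 also: negative B-score means less thallium flux so channel inhibition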
KCNK3 confirm – confirmation of human KCNK3 two-pore domain potassium channel inhibitors. shares compounds with KCNK3 inh. CHO-KCNK3 thallium flux, FluxOR fluorescence; 0% buffer, 100% carvedilol maximal block. ratio percent of control, % at 10 µM. 2,400 compounds, 99% hits. AID 651638;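 active = ratio percent of control, averaged over triplicates, above buffer control mean plus 5 SD, cut at about 64% in these data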;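 also: ratio is the fluorescence rise from min to max over baseline after thallium stimulus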
KCNK3 uninduced – KCNK3 inhibitor counter-screen hit in non-induced cells; AID 651747; 2,400 compounds, 40% hits; shares compounds with KCNK3 inh; non-induced KCNK3 parental cells, FluxOR thallium flux; hits give low values; thallium flux ratio (lower = more inhibition) at 10 µM;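 active = thallium flux ratio, averaged over three wells, more than 5 SD below the buffer control mean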;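 also: host cells are CHO cells without KCNK3 induction; ratio is peak minus trough fluorescence over baseline then normalized to buffer controls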
Active calls of the source: *; i = inactive; . = not tested or not shown. A selection: hits, their analogues and other compounds. The true share with any hit is near 3.8%.

SMILES	KCNK3 inh	Kir21 inh	hERG rescue	KCNQ1 pot	KCNQ1 block	KCNK9 inh	KCNK3 confirm	KCNK3 uninduced
COc1ccccc1CNC(=O)[C@H](C)NC(=O)C1CCN(C(=O)[C@@H]2CCCN2C(=O)OC(C)(C)C)CC1	i	-0.33	-6.0	i	i	i	.	.
COc1ccc2cc(C(=O)/C=C/c3cc(OC)c(O)c(OC)c3)ccc2c1	-9.76*	-0.32	-11.2	i	i	i	131.3*	0.13*
CNc1ccc(Br)cc(C(=O)/C=C/c2ccc(Cl)cc2Cl)c1=O	-9.7*	0.24	-18.0	i	10*	i	117.0*	0.116*
COc1ccc(C(=O)C2CCCN(Cc3cccn3-c3nccs3)C2)cc1OC (centres undefined)	i	-1.61	-15.0	i	i	i	.	.
CCCCNc1oc(-c2cccs2)nc1S(=O)(=O)c1ccccc1	-9.48*	0.46	-9.6	i	i	i	127.0*	0.134*
N#Cc1c(N2CCSCC2)nsc1-c1ccccc1Cl	i	-0.62	-13.7	i	i	i	.	.
Cc1cccc(-n2c(SCc3ccc([N+](=O)[O-])cc3)nnc2-c2c[nH]c3ccccc23)c1	-10.9*	-0.27	-18.5	i	i	i	107.7*	0.155*
CCC(C)(C)n1nnnc1C(c1ccccc1)N1CCc2ccccc2C1 (centres undefined)	-9.36*	0.99	-13.3	i	i	i	110.0*	i
CN1CCSc2ccc(C(=O)NCc3cccc(Br)c3)cc21	-14.1*	0.24	-14.1	i	i	i	120.3*	0.156*
COc1ccc(OC)c(NC(=O)c2ccc(OC3CSC3)cc2)c1	-9.11*	-1.58	-4.7	i	i	i	102.0*	i
O=C1c2ccccc2C(Nc2ccccc2)N1c1cccnc1 (centres undefined)	i	-0.24	-6.5	i	i	i	.	.
Cn1c2ccccc2c2c(C(=O)NCc3ccco3)cn(C3CCCCC3)c(=O)c21	i	0.53	-10.7	i	i	i	.	.
Cc1cccc(OCc2nnc(SCC(=O)O)n2Cc2ccccc2)c1	i	-0.92	-10.4	i	i	i	.	.
Cc1cc(C)c(C#N)c(SCC(=O)CC(=O)OC(C)C)n1	i	-0.89	-7.6	i	i	i	.	.
CCCCC(=O)Oc1c(S(=O)(=O)c2ccc(C)cc2)c(C)nn1C(C)(C)C	-9.93*	1.65	-1.4	i	i	i	95.3*	i
O=C1C(Cc2ccccc2)Nc2ncnc(N3CCN(c4ccccc4)CC3)c2N1Cc1ccc(Br)cc1 (centres undefined)	i	.	.	.	.	.	.	.
C=CCn1c(O)c(N=NC(=O)c2ccccc2NS(=O)(=O)c2cccs2)c2ccccc21	i	0.04	-10.3	i	i	i	.	.
Oc1ccc(CN2CCCCC2)c2cccnc12	i	-1.35	1.7	i	i	i	.	.
OC(CNC1CCCC1)COc1ccccc1Br (centres undefined)	i	-0.01	-2.7	i	i	i	.	.
O=C(CSc1nc2ccc(NC(=O)CSc3nnnn3-c3ccccc3)cc2s1)Nc1ccccc1	i	1.16	-0.4	i	i	i	.	.
O=C(CSc1ccccc1)NCC(c1ccco1)N1CCCCC1 (centres undefined)	i	.	.	.	.	.	.	.
COc1ccccc1NC(=O)C(C)N(C)Cc1ccc(Cl)s1 (centres undefined)	i	-0.94	-8.4	i	i	-6.9*	107.0*	0.156*
Cc1ccc(CNC(=O)c2ccc(Cn3cc(-c4ccc(C)cc4)nc3-c3ccncc3)cc2)cc1	i	0.26	-8.7	i	i	i	.	.
